Active and inactive are the calls of the source. No cut-off for these calls is given here.
Experiments:
Brain = test: Antioxidant activity in Sprague-Dawley albino rat brain homogenate assessed as inhibition of hydroxyl radical dependent lipoperoxidation measuring malondialdehyde production at 100 uM after 30 mins by TBARS assay; type: functional, tissue-based
In short: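 Rat brain homogenized 10% (w/v) in phosphate buffer pH 7.4; 100 μL homogenate with 20 μM FeCl3 and 100 μM ascorbic acid (final), test compound at 100 μM final, 1 mL, 30 min at 37 °C. TBA/HCl added, boiled 10 min, n-butanol extraction, A532; TBARS as nmol MDA per 10 mg wet tissue vs tetramethoxypropane standard curve. At least two determinations in triplicate.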

[1] = target: Aldo-keto reductase family 1 member B1 (Rattus norvegicus, UniProt P07943); test: Inhibition of Sprague-Dawley albino rat lens ALR2 by spectrophotometry; type: tissue-based, Lens of camera-type eye
Liver = test: Induction of NO generation in Sprague-Dawley albino rat liver homogenate at 10^-4 M after 1 hr by Griess reaction; type: functional, tissue-based
In short: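 Rat liver rinsed in ice-cold sucrose buffer (100 mM K2HPO4, 1 mM EDTA, 1.15% KCl, 0.25 M sucrose, 0.1% EtOH, pH 7.4), homogenized 1/6 w/v, gauze-filtered, spun 600g 10 min at 0 °C to remove nuclei. Incubated with compound 1 h at 37 °C; nitrite measured by Griess reaction at 543 nm, given as % NO2− (mol/mol) relative to compound added. At least two determinations in triplicate.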

Rattus norvegicus = organism: Rattus norvegicus; test: Inhibition of Aldehyde reductase in Sprague-Dawley albino rat at 100 uM
In short: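 Rat kidney ALR1 at 37 °C with 20 mM sodium D-glucuronate and 0.12 mM NADPH (stock levels), dialyzed enzyme, 0.1 M sodium phosphate pH 7.2; rate calibrated to 0.015 absorbance unit/min. NADPH oxidation followed at 340 nm; blank without substrate. Percent inhibition at 100 μM.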

[2] = target: Aldo-keto reductase family 1 member B1 (Rattus norvegicus) (UniProt P07943); test: Ratio of KM07100 IC50 to compound IC50 for Sprague-Dawley albino rat lens ALR2; type: tissue-based; settings: Lens of camera-type eye

Row | Compound | IC50 [1] [nM] | inhibition (Rattus norvegicus) | Ratio IC50 [2] | inhibition (Brain) | Activity (Liver)
1 | O=S(=O)(Oc1ccc2nonc2c1)c1ccc(Cl)s1 |  | 20% |  |  | 
2 | COc1ccc(COc2ccc3c(c2)no[n+]3[O-])cc1 | 4520 | inactive |  | Active | 2%
3 | [O-][n+]1onc2cc(OCc3ccccc3)ccc21 | 990 | 26% | 36 | 50% | 2%
4 | Cc1c(C)c2c(c(C)c1O)CC[C@@](C)(CCC[C@H](C)CCC[C@H](C)CCCC(C)C)O2 |  |  |  | Active | 
5 | [O-][n+]1onc2cc(OCc3nc4ccccc4s3)ccc21 | 420 | 38% |  | Active | inactive
6 | [O-][n+]1onc2cc(OCc3ccc(F)cc3)ccc21 | 820 | inactive |  | Active | inactive
7 | Cc1ccc(COc2ccc3c(c2)no[n+]3[O-])cc1 | 830 | 24% |  | Active | 2%
8 | [O-][n+]1onc2cc(OCc3ccc(Br)cc3)ccc21 | 7360 | 19% |  | Active | 2%
9 | [O-][n+]1onc2cc(OCCc3ccccc3)ccc21 | 5900 | 11% |  | Active | 2%

More lines, in order of falling IC50 [1], values ahead:

Row | IC50 [1] [nM] | inhibition (Rattus norvegicus) | Ratio IC50 [2] | Compound | inhibition (Brain) | Activity (Liver)
10 | 1940 | 14% |  | [O-][n+]1onc2cc(OCc3ccc(C(F)(F)F)cc3)ccc21 | Active | 2%
11 | 1430 | 35% |  | [O-][n+]1onc2cc(OCc3ccc4ccccc4c3)ccc21 | Active | 2%
12 | 1410 | inactive |  | [O-][n+]1onc2cc(OCc3ccc(Br)cc3F)ccc21 | Active | inactive
13 | 920 | 19% |  | [O-][n+]1onc2cc(OCc3ccc(Cl)cc3)ccc21 | Active | 2%
14 | 460 | 5% |  | O=[N+]([O-])c1cccc(COc2ccc3c(c2)no[n+]3[O-])c1 | Active | 2%

Source: ChEMBL document CHEMBL2176922, “Benzofuroxane derivatives as multi-effective agents for the treatment of cardiovascular diabetic complications. Synthesis, functional evaluation, and molecular modeling studies” (J Med Chem, 2012)
